According to ChEMBL document CHEMBL4513216, “Probing the Open Global Health Chemical Diversity Library for Multistage-Active Starting Points for Next-Generation Antimalarials” (ACS Infect Dis, 2020):

Assay: Toxicity liver stage against HepG2, at 10uM
Format: cell-based
Set-up: test concentration 10 uM, cell line HepG2-A16-CD81EGFP
Details: human, HepG2-A16-CD81EGFP cells; read-out: INHIBITION
In short: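 Uninfected HepG2-A16-CD81EGFP cells, 3 × 10^3 per well, 1536-well, plated on prespotted compound at 10 μM final, parasite-free screening media added to match infected plates; puromycin 10 μM positive, DMSO 0.5% negative; run in parallel with 48 h PbLuc assay at 37 °C, 5% CO2; viability by CellTiter-Glo luminescence, normalized to controls.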

SMILES | cytotoxicity at 10 µM
COC(=O)[C@H]1CN(S(C)(=O)=O)CCN1S(C)(=O)=O | -1.37%
Cc1n[nH]c2c1C(c1ccncc1)SCC(=O)N2 (centres undefined) | 4.96%
O=C(N1CCCC1)N1CCC2(CC1)C(=O)N(CC1CC1)c1ccccc12 | 7.15%
CC(=O)N1CCS(=O)(=O)[C@@H]2CCN(S(=O)(=O)CC(C)C)CC[C@@H]21 | 6.1%
Fc1cccc(N2CCCC3(C2)CN(c2cnccn2)CCO3)c1 (centres undefined) | 8.49%
COc1cc(N2CC[C@@H](OC)[C@@H]2Cc2cnn(C)c2)ncn1 | -0.155%
CS(=O)(=O)NC[C@H]1OC[C@@H]2CCN(C(=O)c3cccnc3)C[C@@H]21 | 5.31%
COCC(=O)N1C[C@H]2CC[C@@]3(N=C(c4ccccc4)NC3=O)[C@H]2C1 | 3.83%
CCOCC1CN(C(=O)c2cccs2)Cc2nn(C)cc21 (centres undefined) | -1.63%
Cn1cc(N2CCC3(CCN(C(=O)c4cccn4C)C3)C2=O)cn1 (centres undefined) | 2.93%
Cc1csc(CN2CC[C@H]3C[C@H](c4nnc(C)[nH]4)O[C@@H]3C2)n1 | -19.6%
Cc1nn(C)c2nc(C3CC3)c(Cl)c(C(=O)O)c12 | 7.44%
Cc1nn(CC(F)F)c2c1c(C(F)F)cc(=O)n2CC(=O)O | 2.84%
CCOC(=O)N1CCN(C(=O)c2cc(-c3ccc(C)cc3)on2)CC1 | 5.68%
CNc1[nH]nc(N)c1C(=O)Nc1ccccc1 | 6.56%
CCCNC(=O)C(C)n1cc(Br)cn1 (centres undefined) | -19.7%
COCCC(=O)NCCc1nc2cc(-c3ccc(OC)cc3)ncn2n1 | 10.5%
Cn1cc(CN2CCC(c3ccncc3)CC2)cn1 | 0.26%
Cc1cccc(Nc2nccnc2C2CCCN2CC(N)=O)n1 (centres undefined) | -4.16%
COc1cc2nc3n(c(=O)c2cc1OC)CCN(C(=O)C1CCC1)CC3 | -8.8%
COC(=O)c1ccc(-c2cc(C(F)(F)F)cc(N(C)C)n2)cc1 | -0.409%
CC(O)c1cn(Cc2ccc(F)cc2)nn1 (centres undefined) | 4.78%

SMILES | cytotoxicity at 10 µM
Cn1cc(C2CCCN2C(=O)c2cnc(-c3ccco3)s2)cn1 (centres undefined) | 3.88%
CC1c2ccc(F)cc2CCN1C(=O)c1[nH]c(=O)[nH]c(=O)c1N (centres undefined) | -5.22%
CCNC(=O)C(C)(C)NC(=O)NCc1cccc(Br)c1 | 8.44%
CNC(=O)c1cccc(Nc2cnn(C)c2)c1 | 6.77%
CCc1ncc(C(=O)NCCNc2ccncc2)s1 | -9.7%
CC(NC(=O)CN(C)C(C)C)c1ccc(Oc2cccnc2)c(F)c1 (centres undefined) | 2%
O=C(CCn1cnc2cc(F)c(F)cc21)N1CCN2CCCCC2C1 (centres undefined) | -12.3%
Cc1[nH]n(-c2ccccc2)c2nnc(N)c1-2 | 12.4%
Cc1cccc(CC(=O)NS(=O)(=O)c2ccc(F)c(F)c2)c1 | -5.23%
CCNC(=O)Cc1ccc(NC(=O)NC(CC)CC)cc1 | -6.93%
O=C(C1CC(=O)N(c2ccccc2Br)C1)N1CCN(CC(F)(F)F)CC1 (centres undefined) | 7.29%
Cc1csc(CNC(=O)NCC(O)c2ccc(F)cc2F)n1 (centres undefined) | -10.8%
CCCc1nc(C)c(C(=O)NC2CCN(c3ncccn3)CC2)s1 | 16.7%
Cc1ncc(CN(C)C(=O)Nc2cccc(N3CCNC3=O)c2)s1 | 9.97%
OCC(O)CSCc1cn(-c2ccc(F)c(Cl)c2)nn1 (centres undefined) | 9.51%
Cc1nc(CC(=O)N2CCN(C(C)c3ccccc3F)CC2)cs1 (centres undefined) | 2.58%
O=C(NCC1(N2CCOCC2)CCSC1)Nc1ccc(F)cc1 (centres undefined) | -10.2%
COCc1noc(C2(c3ccc(Br)cc3)CCOCC2)n1 | -9.61%
c1cncc(COCC2C[C@@H]3OCCN(Cc4cccnc4)[C@H]3C2)c1 (some centres undefined) | 12.2%
O=C1COC2(CCN(C(=O)[C@H]3CCCO3)CC2)CN1Cc1ccccn1 | -0.524%
CCN1CC(=O)c2sc(NC(C)C)nc2C1 | -10.6%
CN1CCN(c2nccc(-c3cncnc3C3CCCCC3)n2)CC1 | -4.33%

SMILES | cytotoxicity at 10 µM
O=C(O)C1(Cc2ccccc2F)CCCN(c2ncnc3[nH]ccc23)C1 (centres undefined) | -0.44%
CC(C)Cc1noc(CN(C)c2cc(C(C)C)nc3ccnn23)n1 | -7.55%
Cc1noc2ncnc(NC(CC(C)(C)C)c3cccnc3)c12 (centres undefined) | 1.41%
Cc1cc(CN2CCC(C3CCN(CC(C)C)CC3)C2)[nH]n1 (centres undefined) | -8.71%
CC(C)N1CCC(C(=O)N(C)CC(=O)c2ccc(O)cc2)CC1 | -4.33%
CNC(=O)[C@@H]1C[C@H](N)CN1S(=O)(=O)c1cc(Cl)c(Cl)s1 | 1.27%
N#Cc1c2n(c3c(=O)[nH]cnc13)CCCCC2 | 5.5%
CNC(=O)[C@@H]1C[C@@H](NC(=O)Cc2cccs2)CN1C1CCOCC1 | 2.7%
CCN1CCCC(C)(C(=O)NCCc2n[nH]c(=O)[nH]2)C1 (centres undefined) | -1.76%
Cn1ncc2c(N3CCCC(C)(O)C3)nc(-c3cccnc3)nc21 (centres undefined) | 9.98%
c1cnc2ccc(C[C@@H]3CC[C@H](CN4CCCOCC4)O3)cc2c1 | -1.6%
c1cc(-c2n[nH]c(CNc3nnc(C4CC4)o3)n2)ccn1 | -2.59%
CN1C(=O)CC(C(=O)O)C12CCN(Cc1ccc(Cl)c(F)c1)CC2 (centres undefined) | 2.91%
CC(C)[C@@H]1CN(c2ncc(F)cn2)C[C@H]1NC(=O)N(C)C | -4.03%
Cc1cc2c(c(-c3cnccn3)c1)OC(CN)C2 (centres undefined) | -5.13%
CC(C)n1ccnc1C1CCN(Cc2ccc(Cl)c(F)c2)CC1 | -3.59%
CCC(=O)N1CCc2[nH]cnc2C12CCN(C(=O)CCS(C)(=O)=O)CC2 | -14.4%
Cn1cccc1-c1cc(C(=O)N2CCCC2c2cccnc2)[nH]n1 (centres undefined) | -9.32%
Fc1cccnc1CN1CCCCC1c1ccn2ccnc2n1 (centres undefined) | 0.505%
Cc1cnc(CN2CCN(c3ccc4nncn4n3)C(C)C2)cn1 (centres undefined) | -2.21%
Cc1nn(C)c(C)c1C1CCCN1C(=O)CCCc1ccccn1 (centres undefined) | 2.43%
Cc1cccc(CN(Cc2nc3c(cnn3C)c(=O)[nH]2)C2CC2)c1 | 0.914%

SMILES | cytotoxicity at 10 µM
CC(C)c1nn(C)c(N2CCOCC2)c1CNC(C)c1ccccn1 (centres undefined) | -6.56%
O=C(NCCN1CCOCC1)c1scnc1Cl | -2.09%
Cc1ccc(OCCN(C)Cc2nc3c(cnn3C)c(=O)[nH]2)cc1 | -3.44%
Cc1nn(C)c(C)c1CC(=O)N1CCCC(n2ccnc2C)C1 (centres undefined) | -5.36%
CNc1nc(CNC(=O)Nc2cccc(OC)c2)cs1 | -3.28%
CC(C)C(C(=O)N1CCCN(c2nccs2)CC1)n1cncn1 (centres undefined) | -4.98%
O=C(C1CCCCC1)N1CCN(Cc2nc(-c3ccco3)no2)CC1 | -1.01%
NC(=O)Cn1cc(NC(=O)N2CCCC(O)C2)cn1 (centres undefined) | -10.1%
CCNc1cc2c(nn1)CCN(C(=O)c1nccnc1N)C2 | -16.4%
CCc1nc(C2CCCN2CC(=O)N2CCc3ccccc32)no1 (centres undefined) | -11.2%
Cn1cc(NS(=O)(=O)c2ccc(F)c(F)c2)ccc1=O | -9.59%
Cc1noc(CN2CCN(C(=O)N(C)C)CC2)n1 | -1.22%
COc1ccc(-c2nnc(CNCCn3cccn3)o2)cc1 | -14.5%
CCc1nc(C2CCCN2C(=O)c2ccc(N3CCCC3)nn2)no1 (centres undefined) | -3.27%
CCc1nc(C)ncc1C(=O)N1CCOC(c2nc(C)n[nH]2)C1 (centres undefined) | -7.88%
CC(C)CN1CCN(C(=O)c2ccn(C)c(=O)c2)CC1 | -17.2%
Cc1cc(C)n(C2CCCN(C(=O)c3cccc4c3OCO4)C2)n1 (centres undefined) | -3.88%
CC(c1cccc(S(N)(=O)=O)c1)N(C)CCCOc1ccccc1 (centres undefined) | -1.99%
COc1c(C2CCCN2C(=O)c2cccnc2N(C)C)c(C)nn1C (centres undefined) | -7.62%
Cc1nc2ccccc2nc1CN(C)C1CCCN(c2cccnn2)C1 (centres undefined) | -9.71%
CN(C)CC1CN(Cc2csc(C3CCCC3)n2)CCO1 (centres undefined) | -7.32%
Cc1nc(C2CCCN(C(=O)COCc3ccccc3Cl)C2)no1 (centres undefined) | 5.8%

SMILES | cytotoxicity at 10 µM
CCOc1ccc(S(=O)(=O)NC(=O)CCC2CCCO2)cc1 (centres undefined) | -11.5%
CN(C)[C@@H]1CN(Cc2cccnc2)C[C@H]1c1cn(C)c2ccccc12 | 1.44%
CCNC(=O)[C@@H]1CCCN1C1(C(=O)NC)CCC1 | -1.66%
O=C(NC[C@H]1OC[C@@H]2CCN(Cc3ccco3)C[C@@H]21)c1ccsc1 | -18.3%
O=C1CC2(CCCCN2C(=O)c2ccncc2)CN1CC1CC1 (centres undefined) | 2.17%
CC(C)CNC(=O)[C@H]1CCS(=O)(=O)[C@@H]2CN(CC(C)C)C[C@H]12 | -1.66%
CO[C@@H]1CC[C@H]2[C@H]1OCCN2CC1CC1 | 11.4%
CN(Cc1ccco1)[C@@H]1CN(Cc2ccncc2)C[C@@H]2CCCO[C@@H]21 | 0.361%
CC(C)CN1C(=O)C2(CCN(Cc3ccoc3)C2)c2ccccc21 (centres undefined) | 4.82%
Cn1cc(CN2CCc3c(cnc(-c4ccccc4)c3C(=O)O)C2)cn1 | 4.2%
O=C(c1cscn1)N1CCc2ncnc(-c3cccnc3)c2CC1 | -1.6%
Cc1noc(C)c1CN1CCc2cnn(C)c2C1COCC1CC1 (centres undefined) | 10.7%
CN(C)C(=O)COCc1cncc2c1CCN(Cc1cnn(C)c1)C2 | -3.48%
COCCN1CCC2(CC1)CC(COC)N(c1ncccn1)C2 (centres undefined) | -3.53%
Fc1ccccc1CN1C[C@@H](OCc2ccncc2)[C@H]2OCCC[C@H]21 | -4.81%
c1cc(-c2ccc3nc(C4CCN(CC5CC5)CC4)nn3c2)cs1 | -12.2%
Cc1ccc(CN2CCC3(CC2)C(=O)Nc2ccccc23)s1 | 2.88%
c1cncc(C2COC3(CCN(CC4CCOCC4)CC3)C2)c1 (centres undefined) | -10.4%
CN(C)CCNCCC(c1ccccc1)C1CCOC(C)(C)C1 (centres undefined) | -5.67%
CC(C)Cn1nccc1NC(=O)CN1CCOC(Cn2cccn2)C1 (centres undefined) | -12%
CC1CCN(c2nc3cn(-c4ccc5c(c4)OCO5)c(=O)c-3c[nH]2)CC1 | -14%
